High-throughput results (PubChem)
This is one part of a sample in which hits are shown more often than they occur.
V-ATPase pHluor – regulators of yeast V-ATPase proton pumping, primary screen, pHLuorin cytosolic pH fluorescence; AID 504577, 2011; response, % at 10 µM; 350,000 compounds, 0.37% hits; S. cerevisiae; in the data active = response mostly above about 7.3%, no sharp cut-off; inactive = mostly below about 5.4%; note: actives read high
Tb MetRS inh – T. brucei MetRS inhibitors, primary screen, biochemical, luminescence | methionyl-tRNA synthetase (Trypanosoma brucei brucei) | purified T. brucei MetRS, ATP depletion, Kinase-Glo luminescence | inhibition, % at 11.9 µM | 360,000 compounds, 0.4% hits;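 active = inhibition above a per-plate cutoff of the control wells' mean inhibition plus 3 SD, cut at about 5.5% in these data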;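 note: 0% = DMSO wells median and 100% = median of wells with control inhibitor compound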
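System: purified T. brucei MetRS enzyme / Detection: Kinase-Glo luciferase luminescence reporting remaining unconsumed ATP / Medium: HEPES buffer with MgCl2, KCl, DTT, spermine, BSA, pyrophosphatase / Replication: singlicate, one well per compound / Evaluation: percent inhibition relative to median high and low control wells / Schedule: 2 h aminoacylation at 25 °C after 15 min preincubation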
UPR CHOP act – activators of apoptotic CHOP UPR arm, primary screen, cell-based, CHO-CHOP luciferase reporter, luminescence, uHTS; 330,000 compounds, 0.34% hits; AID 449763, 2010; activation, % at 10 µM; UPR activation; percent of tunicamycin response over DMSO baseline;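 active = at 10 µM dose, activation of 40% or more, normalized to positive control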;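 note: 100% = tunicamycin at 10 µg/mL and 0% = DMSO alone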
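System: CHO-CHOP luciferase reporter cell line | Buffer or medium: F12 medium containing 10% fetal bovine serum | Doses: One dose, 10 µM in 0.5% DMSO | Times: 6 h compound exposure at 37 °C after overnight seeding | Signal: Luciferase luminescence | Read-out: % activation vs tunicamycin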
CHOP inhibitor – inhibitors of CHOP promoter induction, primary screen, cell-based, unfolded protein response, luciferase reporter. CHO-K1 CHOP-promoter luciferase, tunicamycin-induced, 15-18 h. inhibition, % at 10 µM. 220,000 compounds, 3.8% hits;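 active = compounds that reduced the stress-induced luciferase reporter signal by more than about 70% of percent inhibition, limit read from the data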;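 note: 0% = tunicamycin plus vehicle and 100% = wells without tunicamycin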
XBP1 UPR activ – activators of adaptive XBP1 UPR arm, primary screen, cell-based, CHO-XBP1 luciferase reporter, luminescence, uHTS; AID 463104, 2010; activation, % at 20 µM; IRE1-XBP1 UPR activation; percent of tunicamycin response, DMSO as zero; 330,000 compounds, 0.33% hits;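 active = versus positive control, 20 µM dose yields 30% or more activation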;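 note: 100% = tunicamycin at 10 µg/mL and 0% = DMSO only wells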
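incubation = overnight seeding at 37 °C, 6 h compound treatment at 37 °C | assay system = CHO-XBP1 cells stably carrying IRE1-XBP1-driven luciferase reporter | input = 1000 cells per well | detection = luciferase luminescence | dosing = single point, 20 µM final compound, 1% DMSO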
* hit, by the source's call; x = no result shown.

SMILES	V-ATPase pHluor	Tb MetRS inh	UPR CHOP act	CHOP inhibitor	XBP1 UPR activ
Cc1cccc(NC(=O)c2nc[nH]c2C(=O)Nc2cc(Br)ccc2F)c1	-1	-1	x	x	x
CCOC(=O)C1(CC2CCCCO2)CCN(Cc2cc(F)ccc2-n2cccn2)CC1 (stereo not drawn)	4	0	-1	76*	0
CCc1c(C)sc(NC(=O)Cn2nc(C(F)(F)F)c3c2CCCC3)c1C#N	-1	-1	1	93*	-2
COc1ccccc1NC(=O)C(C)OC(=O)Cc1n[nH]c(=O)c2ccccc12 (stereo not drawn)	16*	0	2	x	0
CC1(C)N=C(SCC(=O)Nc2ccccc2)C(c2ccc(Cl)cc2)=N1	-4	0	0	4	1
CC(C)c1nc(N2CCOCC2)c(C#N)c2c1CCC2	-2	1	0	72*	-2
NC(=O)CC(NC(=O)Cc1cccc2ccccc12)c1ccc(NCC2CC2)c([N+](=O)[O-])c1 (stereo not drawn)	4	0	0	12	0
Cc1ccc2[nH]c(=O)c(CN(Cc3ccc4c(c3)OCO4)Cc3nnnn3C3CCCC3)cc2c1	6	0	0	72*	-6
O=C(CCCc1nc(-c2ccccc2)no1)Nc1cccnc1	4	0	0	4	1
COc1ccc2c(c1)c1ncn(CCN3CCNCC3)c(=O)c1n2C	1	-1	-1	74*	-2
O=C(C1CCC1)N1CCc2cc(S(=O)(=O)NCCN3CCN(c4ccccc4F)CC3)ccc21	4	-1	5	74*	4
CCOc1ccc(Cl)cc1/C=N/O	-1	-2	-2	30	-2
N#Cc1c(N)n(CCc2ccc(F)cc2)c2nc3ccccc3nc12	2	4	3	71*	-5
COc1ccccc1N=c1scc(-c2ccc3c(c2)NC(=O)CO3)n1CC1CCCO1 (stereo not drawn)	0	0	-3	49	2
CCCCn1c(-c2csc3c2CCC(C)C3)n[nH]c1=S (stereo not drawn)	-2	0	-2	84*	1
CCOC(=O)c1nn(-c2ccccc2F)c(-c2ccccc2)c1C(=O)c1ccccc1	-2	0	-1	18	-1
COc1ccc(C2=Nc3ccccc3N(C(=O)c3ccc4ncccc4c3)C2C(=O)NC2CCCC2)cc1 (stereo not drawn)	x	-1	x	x	x
O=C(Cn1cnc2ccccc21)N1CCN(S(=O)(=O)c2ccccc2)CC1	2	0	1	13	7
OCC1OCOC2C(CO)OCOC12 (stereo not drawn)	5	-2	x	x	x
CC1CCN(C(=O)c2cc3nc(-c4ccccc4)cc(-c4ccccc4)n3n2)CC1	4	1	0	75*	-1
O=C(N1CCCCC1)N1CCN(C(c2ccccc2)c2ccccc2)CC1	-2	-2	0	83*	0
COc1cccc2sc(Nc3nnc(-c4ccccc4Cl)o3)nc12	0	-1	6	x	5
CC(C)NC(=S)N/N=C/C1=CCC2CC1C2(C)C (stereo not drawn)	0	0	1	72*	0
CSc1nc2cc(S(=O)(=O)N3CCCCC3)ccc2s1	0	0	2	5	-1
CC(C)Nc1ncnc2c1cnn2-c1ccc(Cl)cc1	3	1	0	75*	-4
SMILES	V-ATPase pHluor	Tb MetRS inh	UPR CHOP act	CHOP inhibitor	XBP1 UPR activ
N#Cc1cccc(-c2csc(C(O)c3ccco3)n2)c1 (stereo not drawn)	x	0	x	x	x
NC(=O)NC(=O)COC(=O)/C=C/c1cccs1	0	0	1	9	-1
CCCC(=O)NC(c1cccs1)c1cc(Cl)c2cccnc2c1O (stereo not drawn)	-1	0	-1	75*	-1
CC(C)c1nc(SCC(=O)N2CCCc3ccccc32)c2c(=O)n(C)c(=O)n(C)c2n1	4	0	7	88*	-1
COc1ccc(OC)c(NC(=O)c2nnn(Cc3ccc(Br)cc3F)c2N)c1	3	0	-1	88*	1
CCOC(=O)c1c(NC(=O)C(C)NCc2ccco2)sc2c1CCC(C)C2 (stereo not drawn)	13	0	-2	73*	-3
COc1ccccc1NC(=O)c1ccccc1S(=O)(=O)c1ccc([N+](=O)[O-])cc1	-1	0	1	x	-3
COc1cc(C)c2c(c1OC)C(=O)CC2	-6	0	x	x	x
CN1CCN(c2nc3c(c(=O)[nH]c(=O)n3C)n2Cc2ccc(Cl)cc2)CC1	5	-1	0	x	-4
Cc1cccc2nc(-c3cccnc3)c(Nc3ccccc3)n12	1	0	-2	3	-1
CCOC(=O)C(C)Sc1nc2c([nH]c3ccccc32)c(=O)n1C (stereo not drawn)	2	-1	1	26	1
Nc1nc(-c2ccccn2)nc(N)c1Cc1ccccc1F	-1	-1	9	-43	17
COc1ccc(OCC(=O)Nc2cc(-c3nn4c(C)nnc4s3)ccc2C)cc1	0	2	-1	54	3
O=C(Nc1ccc(-c2nc3ccccc3s2)c(O)c1)C1=COCCO1	5	-1	3	72*	8
CCCC1CCc2c(c3ccccc3[nH]c2=O)O1 (stereo not drawn)	4	-1	1	76*	4
N#C/C(=C/c1ccc(F)cc1)c1nnc(NC(=O)c2ccccc2)s1	-3	0	1	73*	-3
C[C@@H](NC(=O)[C@@H]1CCCN1C(=O)[C@@H]1CCCN1C(=O)c1cccs1)c1ccccc1	x	0	x	x	x
CC(=O)C[C@H]1c2ccccc2S(=O)(=O)N1c1ccccc1	-2	0	1	x	-4
O=C(CSc1nc2ccccc2n1CCc1ccccc1)c1ccc(O)c(O)c1	1	0	x	23	x
CC1(C(=O)Nc2ccc3c(c2)OCCO3)CN(S(C)(=O)=O)CC(=O)N1CCc1ccc(O)cc1 (stereo not drawn)	x	0	x	x	x
O=C(Nc1ccc(F)cc1)c1cc(-c2ccncc2)nc2c(Cl)cccc12	-8	0	0	x	3
COc1ccc(OC)c2c1C(=O)C(Cl)=C(Cl)C2=O	5	-1	-8	106*	-11
O=C(O)CCC(C(=O)O)N1C(=O)c2ccccc2C1=O (stereo not drawn)	x	x	x	-4	x
CCCCCCCOC(=O)C[N+](C)(C)CCOC1CC2CCC1(C)C2(C)C (stereo not drawn)	-1	-1	x	93*	x
O=C1CC(c2ccccc2)CC(O)=C1C=NCCN1CCNCC1 (stereo not drawn)	-2	-1	-1	95*	-3
